# ChEMBL document CHEMBL1142492 (J Med Chem, 2008)
# What was measured:
# [1] = molecular target: Casein kinase I isoform gamma-1 (Homo sapiens) (UniProt Q9HCP0); assay: Inhibition of CSNK1G1 at 3 uM
# Rattus norvegicus = organism: Rattus norvegicus; details: 3 uM
# [2] = molecular target: Myosin-IIIa (Homo sapiens) (UniProt Q8NEV4); assay: Inhibition of MYO3A at 3 uM
# [3] = molecular target: Membrane-associated tyrosine- and threonine-specific cdc2-inhibitory kinase (Homo sapiens) (UniProt Q99640); assay: Inhibition of PKMYT1 at 3 uM
# [4] = molecular target: Serine/threonine-protein kinase 32C (Homo sapiens) (UniProt Q86UX6); assay: Inhibition of YANK3 at 3 uM
# [5] = molecular target: Cyclin-dependent kinase 15 (Homo sapiens) (UniProt Q96Q40); assay: Inhibition of PFTAIRE2 at 3 uM
# [6] = molecular target: Proto-oncogene tyrosine-protein kinase receptor Ret (Homo sapiens) (UniProt P07949); assay: Inhibition of RET at 3 uM
# [7] = molecular target: Serine/threonine-protein kinase TAO3 (Homo sapiens) (UniProt Q9H2K8); assay: Inhibition of TAOK3 at 3 uM
# [8] = molecular target: Dual specificity mitogen-activated protein kinase kinase 2 (Homo sapiens) (UniProt P36507); assay: Inhibition of MEK2 at 3 uM
# [9] = molecular target: Proto-oncogene tyrosine-protein kinase ROS (Homo sapiens) (UniProt P08922); assay: Inhibition of ROS1 at 3 uM
# [10] = tested on: Epidermal growth factor receptor (Homo sapiens), P00533 [G719C]; assay: Inhibition of EGFR G719C mutant at 3 uM; format: protein assay
# [11] = molecular target: Misshapen-like kinase 1 (Homo sapiens) (UniProt Q8N4C8); assay: Inhibition of MINK at 3 uM
# [12] = molecular target: Aurora kinase C (Homo sapiens) (UniProt Q9UQB9); assay: Inhibition of AURKC at 3 uM
# [13] = molecular target: Alpha-1B adrenergic receptor (Rattus norvegicus) (UniProt P15823); assay: Inhibition of rat adrenergic Alpha-1B receptor at 3 uM
# [14] = molecular target: Mitogen-activated protein kinase 10 (Homo sapiens) (UniProt P53779); assay: Inhibition of JNK3 at 3 uM
# [15] = molecular target: Calcium/calmodulin-dependent protein kinase type II subunit gamma (Homo sapiens) (UniProt Q13555); assay: Inhibition of CAMK2G at 3 uM
# [16] = molecular target: Cyclin-dependent kinase 18 (Homo sapiens) (UniProt Q07002); assay: Inhibition of PCTK3 at 3 uM
# [17] = molecular target: Tyrosine-protein kinase Mer (Homo sapiens) (UniProt Q12866); assay: Inhibition of MERTK at 3 uM
# [18] = molecular target: SRSF protein kinase 3 (Homo sapiens) (UniProt Q9UPE1); assay: Inhibition of SRPK3 at 3 uM
# [19] = molecular target: Focal adhesion kinase 1 (Homo sapiens) (UniProt Q05397); assay: Inhibition of PTK2 at 3 uM
# [20] = molecular target: Protein kinase C delta type (Homo sapiens) (UniProt Q05655); assay: Inhibition of PRKCD at 3 uM
# [21] = tested on: Tyrosine-protein kinase ABL1 (Homo sapiens), P00519 [H396P]; assay: Inhibition of ABL1 H396P mutant at 3 uM
# [22] = molecular target: Activin receptor type-2A (Homo sapiens) (UniProt P27037); assay: Inhibition of ACVR2A at 3 uM
# [23] = molecular target: Bone morphogenetic protein receptor type-1A (Homo sapiens) (UniProt P36894); assay: Inhibition of BMPR1A at 3 uM
# [24] = tested on: Tyrosine-protein kinase ABL1 (Homo sapiens), P00519 [F317L]; assay: Inhibition of ABL1 F317L mutant at 3 uM
# [25] = molecular target: Casein kinase I isoform alpha-like (Homo sapiens) (UniProt Q8N752); assay: Inhibition of CSNK1A1L at 3 uM
# [26] = molecular target: Phosphatidylinositol 4-phosphate 3-kinase C2 domain-containing subunit beta (Homo sapiens) (UniProt O00750); assay: Inhibition of PIK3C2B at 3 uM
# [27] = molecular target: NT-3 growth factor receptor (Homo sapiens) (UniProt Q16288); assay: Inhibition of TRKC at 3 uM
# [28] = molecular target: Myosin light chain kinase family member 4 (Homo sapiens) (UniProt Q86YV6); assay: Inhibition of SgK085 at 3 uM
# [29] = molecular target: Non-receptor tyrosine-protein kinase TNK1 (Homo sapiens) (UniProt Q13470); assay: Inhibition of TNK1 at 3 uM
# [30] = Clearance in Sprague-Dawley rat at 1 mg/kg, iv; details: in vivo
# [31] = molecular target: Tyrosine-protein kinase HCK (Homo sapiens) (UniProt P08631); assay: Inhibition of HCK at 3 uM
# [32] = molecular target: Serine/threonine-protein kinase PLK3 (Homo sapiens) (UniProt Q9H4B4); assay: Inhibition of PLK3 at 3 uM
# [33] = molecular target: Endothelin-1 receptor (Homo sapiens) (UniProt P25101); assay: Inhibition of human endothelin ETA receptor at 3 uM
# Procedure, shortened: (§1)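 Counter-screen binding/enzyme panel at single 3 μM, n=2; results as percent inhibition. Species per target as listed (rat NMDA, GABAA sites; human receptors, transporters; rabbit ACE).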
# [34] = molecular target: Serine/threonine-protein kinase B-raf (Homo sapiens) (UniProt P15056); assay: Inhibition of BRAF at 3 uM
# [35] = molecular target: 5'-AMP-activated protein kinase catalytic subunit alpha-1 (Homo sapiens) (UniProt Q13131); assay: Inhibition of AMPKalpha1 at 3 uM
# [36] = tested on: Proto-oncogene tyrosine-protein kinase receptor Ret (Homo sapiens), P07949 [V804L]; assay: Inhibition of RET V804L mutant at 3 uM
# CYP3A4 = CYP3A4 (Homo sapiens, UniProt P08684); assay: Inhibition of human CYP3A4 at 10 uM; format: ADME
# [37] = molecular target: Receptor-interacting serine/threonine-protein kinase 4 (Homo sapiens) (UniProt P57078); assay: Inhibition of RIPK4 at 3 uM
# [38] = molecular target: Receptor-interacting serine/threonine-protein kinase 1 (Homo sapiens) (UniProt Q13546); assay: Inhibition of RIPK1 at 3 uM
# [39] = molecular target: Casein kinase I isoform delta (Homo sapiens) (UniProt P48730); assay: Inhibition of CSNK1D at 3 uM
# [40] = molecular target: Angiopoietin-1 receptor (Homo sapiens) (UniProt Q02763); assay: Inhibition of TIE2 at 3 uM
# [41] = molecular target: Casein kinase I isoform epsilon (Homo sapiens) (UniProt P49674); assay: Inhibition of CSNK1E at 3 uM
# [42] = molecular target: Protein-tyrosine kinase 2-beta (Homo sapiens) (UniProt Q14289); assay: Inhibition of PTK2B at 3 uM
# [43] = molecular target: Serine/threonine-protein kinase PAK 3 (Homo sapiens) (UniProt O75914); assay: Inhibition of PAK3 at 3 uM
# [44] = molecular target: Neuropeptide Y receptor type 1 (Homo sapiens) (UniProt P25929); assay: Inhibition of human neuropeptide Y Y1 receptor at 3 uM; procedure, shortened: as §1
# [45] = molecular target: Serine/threonine-protein kinase MARK1 (Homo sapiens) (UniProt Q9P0L2); assay: Inhibition of MARK1 at 3 uM
# SRSF protein kinase 3 (Homo sapiens), sequence (Q9UPE1 whole entry): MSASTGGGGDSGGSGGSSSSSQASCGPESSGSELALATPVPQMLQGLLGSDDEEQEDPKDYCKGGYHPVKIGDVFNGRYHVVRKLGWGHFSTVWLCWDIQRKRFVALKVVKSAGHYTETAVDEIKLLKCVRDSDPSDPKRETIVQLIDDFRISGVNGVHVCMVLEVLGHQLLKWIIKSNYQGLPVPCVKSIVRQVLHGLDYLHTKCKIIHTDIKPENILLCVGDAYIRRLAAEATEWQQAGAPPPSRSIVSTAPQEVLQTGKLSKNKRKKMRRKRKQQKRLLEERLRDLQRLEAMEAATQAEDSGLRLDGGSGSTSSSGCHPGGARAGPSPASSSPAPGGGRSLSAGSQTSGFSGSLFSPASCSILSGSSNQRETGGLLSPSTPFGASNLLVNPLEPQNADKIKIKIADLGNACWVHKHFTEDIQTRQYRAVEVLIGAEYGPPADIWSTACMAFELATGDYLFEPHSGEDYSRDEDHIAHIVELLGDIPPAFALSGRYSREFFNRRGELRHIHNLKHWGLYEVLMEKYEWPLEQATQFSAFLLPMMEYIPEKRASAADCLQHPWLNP
# NT-3 growth factor receptor (Homo sapiens), sequence (Q16288 32-839 limits assumed): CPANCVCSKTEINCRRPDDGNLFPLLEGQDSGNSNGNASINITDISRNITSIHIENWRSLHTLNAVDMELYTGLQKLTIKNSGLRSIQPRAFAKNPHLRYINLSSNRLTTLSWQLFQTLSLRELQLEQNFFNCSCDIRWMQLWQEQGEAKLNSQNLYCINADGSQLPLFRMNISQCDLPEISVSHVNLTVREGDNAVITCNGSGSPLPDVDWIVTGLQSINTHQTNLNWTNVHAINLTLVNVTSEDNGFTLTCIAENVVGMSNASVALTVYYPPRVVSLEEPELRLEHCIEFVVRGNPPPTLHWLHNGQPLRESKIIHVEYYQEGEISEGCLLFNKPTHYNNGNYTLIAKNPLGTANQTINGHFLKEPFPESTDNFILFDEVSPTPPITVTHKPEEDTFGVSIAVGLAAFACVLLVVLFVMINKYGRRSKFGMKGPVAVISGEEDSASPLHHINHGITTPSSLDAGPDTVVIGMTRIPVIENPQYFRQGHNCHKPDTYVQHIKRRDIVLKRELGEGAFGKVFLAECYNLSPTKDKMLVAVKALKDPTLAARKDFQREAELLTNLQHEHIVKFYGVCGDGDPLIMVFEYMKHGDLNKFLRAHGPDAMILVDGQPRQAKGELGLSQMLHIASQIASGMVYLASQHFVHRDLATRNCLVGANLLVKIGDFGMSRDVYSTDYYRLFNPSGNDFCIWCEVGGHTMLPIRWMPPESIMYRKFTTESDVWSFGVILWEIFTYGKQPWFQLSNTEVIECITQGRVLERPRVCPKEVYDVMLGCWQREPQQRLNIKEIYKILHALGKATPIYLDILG
# Calcium/calmodulin-dependent protein kinase type II subunit gamma (Homo sapiens), sequence (Q13555 whole entry): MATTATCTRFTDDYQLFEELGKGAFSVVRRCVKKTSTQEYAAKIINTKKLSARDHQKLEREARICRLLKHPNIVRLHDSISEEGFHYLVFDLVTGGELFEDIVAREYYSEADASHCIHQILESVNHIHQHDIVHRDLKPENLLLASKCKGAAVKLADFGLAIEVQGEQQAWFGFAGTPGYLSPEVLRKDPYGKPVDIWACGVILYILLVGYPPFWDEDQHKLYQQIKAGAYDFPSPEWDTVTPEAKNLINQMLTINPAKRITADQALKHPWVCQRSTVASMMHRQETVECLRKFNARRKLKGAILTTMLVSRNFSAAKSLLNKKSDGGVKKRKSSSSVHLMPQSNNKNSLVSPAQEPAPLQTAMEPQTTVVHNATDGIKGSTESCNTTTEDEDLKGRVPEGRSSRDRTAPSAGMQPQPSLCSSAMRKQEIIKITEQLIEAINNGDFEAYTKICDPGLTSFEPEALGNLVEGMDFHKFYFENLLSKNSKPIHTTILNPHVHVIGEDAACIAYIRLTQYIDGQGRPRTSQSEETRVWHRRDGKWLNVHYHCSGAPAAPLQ
# Tyrosine-protein kinase Mer (Homo sapiens), sequence (Q12866 whole entry): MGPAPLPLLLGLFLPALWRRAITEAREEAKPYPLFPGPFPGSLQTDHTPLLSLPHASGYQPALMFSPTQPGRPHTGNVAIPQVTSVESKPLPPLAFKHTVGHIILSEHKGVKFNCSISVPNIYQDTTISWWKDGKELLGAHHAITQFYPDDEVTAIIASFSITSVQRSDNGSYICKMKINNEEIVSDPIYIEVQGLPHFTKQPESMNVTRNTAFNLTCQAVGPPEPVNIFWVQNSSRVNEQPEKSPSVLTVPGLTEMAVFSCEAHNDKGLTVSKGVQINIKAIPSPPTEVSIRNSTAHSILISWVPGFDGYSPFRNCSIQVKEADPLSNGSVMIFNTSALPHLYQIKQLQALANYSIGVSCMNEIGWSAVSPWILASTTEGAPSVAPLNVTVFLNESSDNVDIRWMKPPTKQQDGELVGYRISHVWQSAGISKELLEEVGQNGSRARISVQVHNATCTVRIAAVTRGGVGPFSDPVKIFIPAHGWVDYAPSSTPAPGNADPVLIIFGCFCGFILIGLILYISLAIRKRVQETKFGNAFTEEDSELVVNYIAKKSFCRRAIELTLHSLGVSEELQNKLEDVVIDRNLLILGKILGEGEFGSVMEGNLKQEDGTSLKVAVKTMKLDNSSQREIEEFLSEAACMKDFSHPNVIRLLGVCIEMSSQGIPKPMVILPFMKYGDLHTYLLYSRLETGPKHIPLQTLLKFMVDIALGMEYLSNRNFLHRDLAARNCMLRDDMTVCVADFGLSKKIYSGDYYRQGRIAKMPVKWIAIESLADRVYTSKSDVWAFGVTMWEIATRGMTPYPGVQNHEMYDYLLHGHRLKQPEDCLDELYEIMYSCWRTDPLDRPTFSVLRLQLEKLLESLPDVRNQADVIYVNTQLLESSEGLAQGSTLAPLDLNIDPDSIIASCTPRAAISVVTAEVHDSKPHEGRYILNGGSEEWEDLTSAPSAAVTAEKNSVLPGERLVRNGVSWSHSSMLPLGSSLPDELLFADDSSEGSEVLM
# Protein kinase C delta type (Homo sapiens), sequence (Q05655 whole entry, looked up): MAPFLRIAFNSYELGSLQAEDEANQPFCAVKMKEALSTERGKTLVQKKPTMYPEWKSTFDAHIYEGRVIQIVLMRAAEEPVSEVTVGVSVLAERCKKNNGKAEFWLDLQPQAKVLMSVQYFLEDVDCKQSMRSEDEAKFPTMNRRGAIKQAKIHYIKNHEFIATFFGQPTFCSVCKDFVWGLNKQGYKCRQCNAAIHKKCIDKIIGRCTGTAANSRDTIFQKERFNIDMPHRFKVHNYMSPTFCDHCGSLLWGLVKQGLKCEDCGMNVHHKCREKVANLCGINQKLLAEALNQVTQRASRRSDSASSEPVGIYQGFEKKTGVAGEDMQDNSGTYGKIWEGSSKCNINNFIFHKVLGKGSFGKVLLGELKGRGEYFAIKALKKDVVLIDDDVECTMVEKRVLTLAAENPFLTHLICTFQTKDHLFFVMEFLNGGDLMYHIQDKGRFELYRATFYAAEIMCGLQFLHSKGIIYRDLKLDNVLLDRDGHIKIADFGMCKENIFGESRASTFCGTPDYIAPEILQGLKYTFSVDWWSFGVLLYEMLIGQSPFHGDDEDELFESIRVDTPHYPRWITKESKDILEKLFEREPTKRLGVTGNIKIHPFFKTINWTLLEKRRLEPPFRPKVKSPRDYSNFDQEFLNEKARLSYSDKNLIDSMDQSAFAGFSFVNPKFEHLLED
# Alpha-1B adrenergic receptor (Rattus norvegicus), sequence (P15823 whole entry): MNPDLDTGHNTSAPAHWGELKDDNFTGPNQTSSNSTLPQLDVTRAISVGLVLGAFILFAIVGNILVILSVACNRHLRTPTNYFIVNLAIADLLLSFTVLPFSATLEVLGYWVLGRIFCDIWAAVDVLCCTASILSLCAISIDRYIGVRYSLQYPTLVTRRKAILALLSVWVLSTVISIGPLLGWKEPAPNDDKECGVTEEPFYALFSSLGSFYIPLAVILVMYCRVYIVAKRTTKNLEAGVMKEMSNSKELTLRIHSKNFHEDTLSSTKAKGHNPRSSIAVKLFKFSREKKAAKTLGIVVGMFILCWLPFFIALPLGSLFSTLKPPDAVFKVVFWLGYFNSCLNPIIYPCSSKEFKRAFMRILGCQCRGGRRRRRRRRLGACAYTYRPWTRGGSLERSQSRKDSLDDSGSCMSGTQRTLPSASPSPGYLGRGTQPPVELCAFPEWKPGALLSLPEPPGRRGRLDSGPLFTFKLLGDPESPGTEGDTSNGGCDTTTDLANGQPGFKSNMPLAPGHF
# Serine/threonine-protein kinase 32C (Homo sapiens), sequence (Q86UX6 whole entry): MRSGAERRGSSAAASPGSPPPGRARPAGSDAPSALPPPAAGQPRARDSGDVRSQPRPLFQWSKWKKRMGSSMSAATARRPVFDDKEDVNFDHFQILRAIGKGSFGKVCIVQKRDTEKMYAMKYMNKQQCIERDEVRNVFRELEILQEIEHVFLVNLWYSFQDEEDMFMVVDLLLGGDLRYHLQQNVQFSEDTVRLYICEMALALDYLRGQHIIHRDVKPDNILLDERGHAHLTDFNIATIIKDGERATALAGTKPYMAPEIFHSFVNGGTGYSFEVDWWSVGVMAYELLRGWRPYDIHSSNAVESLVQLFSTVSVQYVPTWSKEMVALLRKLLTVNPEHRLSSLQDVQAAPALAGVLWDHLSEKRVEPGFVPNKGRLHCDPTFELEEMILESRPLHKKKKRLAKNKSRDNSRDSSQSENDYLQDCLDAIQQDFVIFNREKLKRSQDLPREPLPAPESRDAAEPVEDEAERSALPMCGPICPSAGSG
# Aurora kinase C (Homo sapiens), sequence (Q9UQB9 whole entry): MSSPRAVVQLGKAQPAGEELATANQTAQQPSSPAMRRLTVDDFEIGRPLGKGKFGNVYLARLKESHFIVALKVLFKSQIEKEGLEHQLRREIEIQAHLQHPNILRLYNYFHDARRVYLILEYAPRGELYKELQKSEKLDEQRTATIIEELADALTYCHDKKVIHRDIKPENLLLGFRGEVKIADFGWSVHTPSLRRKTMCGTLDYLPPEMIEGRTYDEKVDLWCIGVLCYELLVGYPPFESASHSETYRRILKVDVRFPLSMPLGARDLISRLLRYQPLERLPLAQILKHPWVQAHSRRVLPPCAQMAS
smiles,measurement,setting,value
CN(C)CCOc1cc(-c2cn[nH]c2)ccc1NC(=O)C1COc2ccccc2O1 (configuration not stated) [SR-3677],inhibition,[1],< 10%
same,inhibition,Rattus norvegicus,-1%
same,inhibition,[2],< 10%
same,inhibition,[3],< 10%
same,inhibition,[4],< 10%
same,inhibition,[5],< 10%
same,inhibition,[6],< 10%
same,inhibition,[7],< 10%
same,inhibition,[8],< 10%
same,inhibition,[9],< 10%
same,inhibition,[10],< 10%
same,inhibition,[11],< 10%
same,inhibition,[12],< 10%
same,inhibition,[13],68%
same,inhibition,[14],< 10%
same,inhibition,[15],< 10%
same,inhibition,[16],< 10%
same,inhibition,[17],< 10%
same,inhibition,[18],< 10%
same,inhibition,[19],< 10%
same,inhibition,[20],< 10%
same,inhibition,[21],< 10%
same,inhibition,[22],< 10%
same,inhibition,[23],< 10%
same,inhibition,[24],< 10%
same,inhibition,[25],< 10%
same,inhibition,[26],< 10%
same,inhibition,[27],< 10%
same,inhibition,[28],< 10%
same,inhibition,[29],< 10%
same,clearance,[30],61 mL/min/kg
same,inhibition,[31],< 10%
same,inhibition,[32],< 10%
same,inhibition,[33],1%
same,inhibition,[34],< 10%
same,inhibition,[35],< 10%
same,inhibition,[36],< 10%
same,inhibition at 10 µM,CYP3A4,0%
same,inhibition,[37],< 10%
same,inhibition,[38],< 10%
same,inhibition,[39],< 10%
same,inhibition,[40],< 10%
same,inhibition,[41],< 10%
same,inhibition,[42],< 10%
same,inhibition,[43],< 10%
same,inhibition,[44],-8%
same,inhibition,[45],< 10%
